Measurements reported in ChEMBL document CHEMBL1141216, “Mono- or diphenylpyridazines connected to N-(2,4-difluorophenyl)-N'-heptylurea as acyl-CoA:cholesterol acyltransferase inhibitors” (J Med Chem, 2005).

Assays:
[1] = molecular target: T1, Sterol O-acyltransferase 1 (Rattus norvegicus) (UniProt O70536); test: Inhibition of ACAT expressed in rat liver microsomes at 50 ug/ml; details: Microsome
T1 sequence (whole entry): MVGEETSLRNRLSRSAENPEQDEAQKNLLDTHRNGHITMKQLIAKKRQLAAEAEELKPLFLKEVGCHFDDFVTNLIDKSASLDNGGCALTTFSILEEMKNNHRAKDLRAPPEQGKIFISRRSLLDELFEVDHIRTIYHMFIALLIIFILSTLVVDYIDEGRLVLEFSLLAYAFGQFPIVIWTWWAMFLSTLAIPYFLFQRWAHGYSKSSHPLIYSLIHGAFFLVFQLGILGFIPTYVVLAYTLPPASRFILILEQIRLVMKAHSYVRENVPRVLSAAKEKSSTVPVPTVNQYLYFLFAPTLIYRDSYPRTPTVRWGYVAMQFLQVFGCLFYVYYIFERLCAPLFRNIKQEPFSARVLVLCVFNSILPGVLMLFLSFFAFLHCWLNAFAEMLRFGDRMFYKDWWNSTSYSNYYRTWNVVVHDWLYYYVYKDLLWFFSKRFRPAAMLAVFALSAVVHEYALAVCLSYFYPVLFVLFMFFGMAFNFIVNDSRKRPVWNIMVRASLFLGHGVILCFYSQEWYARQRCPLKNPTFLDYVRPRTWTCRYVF
How it was run: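 Rat liver microsomes were the enzyme source, assayed by a previously described method. Compounds were tested at 50 μg/mL, and the readout was % ACAT inhibition. Values are means of three experiments differing by less than 10%. GERI-BP001M served as reference.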

[2] = molecular target: T2, Sterol O-acyltransferase 1 (Homo sapiens, UniProt P35610); test: Inhibition of human ACAT1 expressed in Hi5 cells; design: species or system BTI-TN-5B1-4
T2 sequence (P35610 whole entry): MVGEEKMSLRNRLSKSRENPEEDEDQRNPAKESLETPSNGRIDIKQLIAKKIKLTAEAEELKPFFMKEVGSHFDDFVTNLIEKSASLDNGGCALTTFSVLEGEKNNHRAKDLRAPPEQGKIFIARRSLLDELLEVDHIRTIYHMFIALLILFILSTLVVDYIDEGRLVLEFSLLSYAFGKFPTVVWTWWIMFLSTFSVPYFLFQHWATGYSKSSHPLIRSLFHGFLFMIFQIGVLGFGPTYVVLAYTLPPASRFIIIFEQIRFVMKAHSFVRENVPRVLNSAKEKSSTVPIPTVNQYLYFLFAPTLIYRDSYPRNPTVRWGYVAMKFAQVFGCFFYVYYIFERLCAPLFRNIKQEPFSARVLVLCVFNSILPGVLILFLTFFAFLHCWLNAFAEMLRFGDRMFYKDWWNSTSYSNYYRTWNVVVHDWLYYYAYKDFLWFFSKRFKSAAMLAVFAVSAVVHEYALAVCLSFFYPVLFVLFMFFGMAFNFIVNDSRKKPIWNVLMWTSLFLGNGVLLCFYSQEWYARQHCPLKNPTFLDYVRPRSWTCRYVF

[3] = molecular target: T3, Sterol O-acyltransferase 2 (Homo sapiens, UniProt O75908); test: Inhibition of human ACAT2 expressed in Hi5 cells; design: species or system BTI-TN-5B1-4
T3 sequence (O75908 whole entry): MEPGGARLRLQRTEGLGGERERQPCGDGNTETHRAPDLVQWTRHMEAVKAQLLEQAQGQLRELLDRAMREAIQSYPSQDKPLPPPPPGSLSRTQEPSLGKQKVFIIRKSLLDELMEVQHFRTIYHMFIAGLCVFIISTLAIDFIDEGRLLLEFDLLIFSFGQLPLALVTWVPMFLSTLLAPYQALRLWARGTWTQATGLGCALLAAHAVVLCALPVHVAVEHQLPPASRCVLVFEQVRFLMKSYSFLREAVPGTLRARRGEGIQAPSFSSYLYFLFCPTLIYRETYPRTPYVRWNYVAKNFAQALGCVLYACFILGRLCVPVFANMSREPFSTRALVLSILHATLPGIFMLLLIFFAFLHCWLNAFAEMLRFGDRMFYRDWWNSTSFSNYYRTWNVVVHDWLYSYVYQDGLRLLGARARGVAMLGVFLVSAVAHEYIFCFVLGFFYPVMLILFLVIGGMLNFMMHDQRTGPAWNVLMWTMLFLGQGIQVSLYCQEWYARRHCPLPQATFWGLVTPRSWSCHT
How it was run: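 Human ACAT-2 was expressed by baculovirus in Hi5 insect cells, and microsomal fractions of these cells were the enzyme source. Activity was measured by the Brecher and Chan method with slight modification.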

[4] = molecular target: T4, Sterol O-acyltransferase 1 (Rattus norvegicus, UniProt O70536); test: Inhibition of ACAT expressed in rat liver microsomes; design: species or system Microsome
T4 sequence (O70536 whole entry): T1 sequence (whole entry)

SMILES	inhibition [1] [%]	IC50 [2] [µM]	IC50 [3] [µM]	IC50 [4] [µM]
CCCCCCCN(CCCCC[S+]([O-])c1cc(-c2ccccc2)cnn1)C(=O)Nc1ccc(F)cc1F (centres undefined)	62			
CCCCCCCN(CCCCC[S+]([O-])c1ccc(-c2ccccc2)nn1)C(=O)Nc1ccc(F)cc1F (centres undefined)	55			
CCCCCCCN(CCCCCS(=O)(=O)c1cc(-c2ccccc2)c(-c2ccccc2)nn1)C(=O)Nc1ccc(F)cc1F	70			
CCCCCCCN(CCCCCS(=O)(=O)c1cc(-c2ccccc2)cnn1)C(=O)Nc1ccc(F)cc1F	67			
CCCCCCCN(CCCCCSc1cc(-c2ccccc2)cnn1)C(=O)Nc1ccc(F)cc1F	75			
CCCCCCCN(CCCCCNc1ccc(-c2ccccc2)nn1)C(=O)Nc1ccc(F)cc1F	89	5.34	2.07	1.21
CCCCCCCN(CCCCCSc1ccc(-c2ccccc2)nn1)C(=O)Nc1ccc(F)cc1F	44			
CCCCCCCN(CCCCCS(=O)(=O)c1ccc(-c2ccccc2)nn1)C(=O)Nc1ccc(F)cc1F	43			
CCCCCCCN(CCCCCSc1cc(-c2ccccc2)c(-c2ccccc2)nn1)C(=O)Nc1ccc(F)cc1F	75			
CCCCCCCN(CCCCCNc1cc(-c2ccccc2)c(-c2ccccc2)nn1)C(=O)Nc1ccc(F)cc1F	87		1.74	2.32
CCCCCCCN(CCCCCNc1cc(-c2ccccc2)cnn1)C(=O)Nc1ccc(F)cc1F	46		101	36.4
CCCCCCCN(CCCCC[S+]([O-])c1cc(-c2ccccc2)c(-c2ccccc2)nn1)C(=O)Nc1ccc(F)cc1F (centres undefined)	65			
